Screening data from PubChem BioAssay.
A selection: hits, their analogues and other compounds. The true share with any hit is near 1.8%.
TNAP act hi DEA: TNAP activators at high phosphate acceptor level, primary screen, biochemical, luminescence, uHTS | 200,000 tested, under 10 active | activation factor at 20 µM | purified TNAP, CDP-star luminescence, 1 M DEA, 30 min; active compounds read high; 0 = EDTA background, 1 = DMSO-only activity;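 active = activation factor at least 2 at 20 µM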
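Measured by: Luminescent substrate turnover signal | Test system: Human TNAP | Input: TNAP 1/800 final | Dosing: 20 µM single point | Schedule: 30 min, room temperature | Controls: EDTA wells as negative control, DMSO wells as positive control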
Ins promoter up: insulin promoter activators in MIN6 cells, imaging, high-content screening, mouse beta cells. z-score at 5 µM. hit rate 0.3% among 190,000. MIN6 insulin promoter-GFP reporter; active compounds read high;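 active = z-score above 3 at 5 µM with at least 500 cells counted in the well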
Autophagy mod: autophagy modulators in MEF cells, primary screen, imaging, high-content, MEF GFP-LC3; hit rate 0.98% among 190,000; AID 463193, 2010; calls only at 10 µM (by protocol); MEF GFP-LC3 puncta imaging; test concentration mostly 10 µM;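 active = percentage of spot-positive cells more than 3 SD above its plate mean, without a fluorescence outlier flag or 80% toxicity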;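 note: spot-positive cell cutoff set from DMSO-treated cells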
NCF1 inh: p47phox/p22phox peptide binding inhibitors, primary screen, biochemical, uHTS, NADPH oxidase regulatory subunit; Neutrophil cytosol factor 1 (Homo sapiens), P14598; fluorescence polarization, 2 h; inhibition, % at 24.7 µM; hit rate 0.53% among 220,000; AID 1274, 2008;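 active = inhibition above about 30%, limit read from the data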;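 note: 0% = p47phox with labelled peptide and 100% = labelled peptide alone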
Target sequence (P14598 whole entry, looked up): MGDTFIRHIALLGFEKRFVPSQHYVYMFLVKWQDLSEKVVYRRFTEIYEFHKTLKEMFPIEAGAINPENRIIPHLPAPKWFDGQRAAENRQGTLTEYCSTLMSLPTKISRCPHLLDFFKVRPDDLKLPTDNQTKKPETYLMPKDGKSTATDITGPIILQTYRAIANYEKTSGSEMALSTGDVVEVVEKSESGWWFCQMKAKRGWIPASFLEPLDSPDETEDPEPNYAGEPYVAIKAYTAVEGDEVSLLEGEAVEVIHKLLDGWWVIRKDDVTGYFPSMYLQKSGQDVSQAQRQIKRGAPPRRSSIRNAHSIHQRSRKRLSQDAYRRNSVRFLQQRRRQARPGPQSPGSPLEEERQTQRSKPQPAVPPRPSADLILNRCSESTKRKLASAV
TNAP inh hiacc: human TNAP enzyme inhibitors, primary screen, biochemical, luminescent, high phosphate acceptor level, uHTS; Alkaline phosphatase, tissue-nonspecific isozyme (Homo sapiens), P05186; purified TNAP, CDP-star luminescence, 1 M DEA; inhibition, % at 20 µM; hit rate 0.03% among 200,000; AID 1135, 2008;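 active = over 50% inhibition of tissue-nonspecific alkaline phosphatase at 20 µM in the single-dose screen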;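 note: plate controls were DMSO wells for no effect and EDTA-quenched wells as full inhibition for full effect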
TNAP inh noacc: human TNAP enzyme inhibitors, primary screen, biochemical, luminescent, no phosphate acceptor, uHTS; Alkaline phosphatase, tissue-nonspecific isozyme (Homo sapiens), P05186; purified TNAP, CDP-star luminescence, 30 min; inhibition, % at 20 µM; hit rate 0.26% among 200,000; AID 1012, 2008;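 active = tissue-nonspecific alkaline phosphatase inhibition above about 50% at 20 µM in the single-dose screen, limit read from the data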;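 note: 0% = DMSO negative control and 100% = EDTA positive control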
* marks the source's active call; other numbers are inactive results.

What do the screens show for `Cc1cccc(CN2CCN(Cc3cccc(-n4cccn4)c3)CC2CCO)n1` (stereo unspecified)?
TNAP act hi DEA: 1; Autophagy mod: active; NCF1 inh: 0.9; TNAP inh hiacc: -2.0; TNAP inh noacc: -3.1

How did CCCCCCOc1ccc(/C(C)=N/NC2=NCCN2)cc1[N+](=O)[O-] do in these assays?
TNAP act hi DEA: 1; Ins promoter up: -7.26; Autophagy mod: active; NCF1 inh: 51.4*; TNAP inh hiacc: -4.0; TNAP inh noacc: -2.8

Results for COc1cccc(C2Nc3ccccc3C(=O)N2O)c1O (stereo unspecified) ?
TNAP act hi DEA: 1; Autophagy mod: inactive; NCF1 inh: -13.4; TNAP inh hiacc: 1.2; TNAP inh noacc: 74.5*

What do the screens show for `COc1ccc([N+](=O)[O-])cc1NC(=O)COC(C)=O`?
TNAP act hi DEA: 1; Ins promoter up: 1.66; Autophagy mod: inactive; NCF1 inh: 10.4; TNAP inh hiacc: 0.1; TNAP inh noacc: -12.3

What do the screens show for `CNc1nc(-c2ccccc2)[n+](-c2ccc(C)cc2)s1`?
TNAP act hi DEA: 0.9; Ins promoter up: 1.08; Autophagy mod: inactive; NCF1 inh: 93.8*; TNAP inh hiacc: 5.2; TNAP inh noacc: -7.6

Results for CCOC(=O)NC(=O)c1cn(Nc2ccccc2C(F)(F)F)c(=O)[nH]c1=O ?
Ins promoter up: -0.68; NCF1 inh: -11.3

Results for CCN(CC)c1ccc(/C=N/NC(=O)c2cccc(S(=O)(=O)Nc3ccccc3OC)c2)c(O)c1 ?
TNAP act hi DEA: 0.9; Ins promoter up: inconclusive; Autophagy mod: active; NCF1 inh: -54.9; TNAP inh hiacc: 6.2; TNAP inh noacc: -18.3

How did CSCCC(C(=O)OC1CCOC1=O)N1C(=O)c2ccccc2C1=O (stereo unspecified) do in these assays?
TNAP act hi DEA: 1; Ins promoter up: 0.34; Autophagy mod: inactive; NCF1 inh: 3.7; TNAP inh hiacc: 0.8; TNAP inh noacc: -6.6

How did Fc1ccc(Sc2ccccc2CNC2=NCCN2)cc1 do in these assays?
TNAP act hi DEA: 1; Ins promoter up: -0.85; Autophagy mod: inactive; NCF1 inh: -4.5; TNAP inh hiacc: -3.8; TNAP inh noacc: -7.6

Results for COc1ccc(Cl)cc1C(=O)NNC(=O)c1cccc([N+](=O)[O-])c1 ?
TNAP act hi DEA: 1; Ins promoter up: 0.15; Autophagy mod: inactive; NCF1 inh: -2.6; TNAP inh hiacc: -1.6; TNAP inh noacc: -12.3

How did CC(=O)Nc1cc2cc(NS(=O)(=O)c3ccc(C)cc3)ccc2oc1=O do in these assays?
Ins promoter up: -0.24; NCF1 inh: 4.9

Results for O=C(O)c1ccc2c(=O)n3c(nc2c1)/C(=C/c1ccccc1C(F)(F)F)CCCC3 ?
TNAP act hi DEA: 1; Ins promoter up: 0.35; Autophagy mod: active; NCF1 inh: -15.8; TNAP inh hiacc: -1.6; TNAP inh noacc: 3.4

How did Nc1ccc(Cc2ccc(N)c(O)c2)cc1O do in these assays?
TNAP act hi DEA: 0.8; Ins promoter up: 0.29; Autophagy mod: inactive; NCF1 inh: 11.5; TNAP inh hiacc: 20.9; TNAP inh noacc: 57.0*

How did COc1cc(/C=N/NC(=O)c2ccc(CN3c4cccc5cccc(c45)S3(=O)=O)cc2)cc(OC)c1O do in these assays?
TNAP act hi DEA: 1; Ins promoter up: -0.66; Autophagy mod: inactive; NCF1 inh: 36.3*; TNAP inh hiacc: 2.7; TNAP inh noacc: 0.6

What do the screens show for `CCOC(=O)CNC(=O)CSc1nc2cccnc2n1C`?
TNAP act hi DEA: 1.1; Ins promoter up: -0.74; Autophagy mod: active; NCF1 inh: -2.2; TNAP inh hiacc: -5.9; TNAP inh noacc: -14.0

What do the screens show for `O=C(O)c1cccnc1Sc1ccc(Cl)cc1`?
TNAP act hi DEA: 1.1; Ins promoter up: 0.32; Autophagy mod: active; NCF1 inh: -5.1; TNAP inh hiacc: -6.1; TNAP inh noacc: -14.5

What do the screens show for `O=C(Nc1ccccc1C(=O)O)c1cccc(NC(=O)c2ccc(Br)o2)c1`?
TNAP act hi DEA: 1; Ins promoter up: -0.07; Autophagy mod: inactive; NCF1 inh: -15.5; TNAP inh hiacc: -4.5; TNAP inh noacc: -8.7

Results for CC1=C(C(=O)N2CCOCC2)C(c2ccc(Br)cc2)NC(=S)N1c1ccccc1 (stereo unspecified) ?
TNAP act hi DEA: 1; Ins promoter up: 1.11; Autophagy mod: inactive; NCF1 inh: -18.1; TNAP inh hiacc: -3.2; TNAP inh noacc: -7.9

Results for Cc1ccc(NC(=S)NC2CC3CCC(C2)N3Cc2ccco2)c(C)c1 (stereo unspecified) ?
TNAP act hi DEA: 1; Ins promoter up: 0.27; Autophagy mod: inactive; NCF1 inh: 37.5*; TNAP inh hiacc: -2.9; TNAP inh noacc: -12.8

How did COC(=O)c1c[nH]n2c(=O)c(Cc3ccc(F)cc3Cl)c(C)nc12 do in these assays?
TNAP act hi DEA: 1; Ins promoter up: 3.42*; Autophagy mod: inactive; NCF1 inh: -2.6; TNAP inh hiacc: -1.6; TNAP inh noacc: -4.3

What do the screens show for `Brc1ccc(-c2ccc(/C=N/Nc3nncc(-c4ccccc4)n3)o2)cc1`?
TNAP act hi DEA: 1; Ins promoter up: -0.33; Autophagy mod: active; NCF1 inh: -2.7; TNAP inh hiacc: -0.8; TNAP inh noacc: 3.4

What do the screens show for `N#Cc1c(NC(=O)CSc2nnc(-c3ccccc3)o2)sc2c1CCCC2`?
TNAP act hi DEA: 0.4; Ins promoter up: -0.98; Autophagy mod: inactive; NCF1 inh: -15.7; TNAP inh hiacc: 62.9*; TNAP inh noacc: 4.1

Results for CCN1CCN(Cc2ccc(NC(=O)c3cc(NC(=O)c4ccno4)cc(OC)c3)cc2C(F)(F)F)CC1 ?
Ins promoter up: -1.01; NCF1 inh: -15.3

Results for CCC1=NN(C(=O)Cc2ccc([N+](=O)[O-])cc2)C(O)(C(C)(C)C)C1 (stereo unspecified) ?
TNAP act hi DEA: 1; Ins promoter up: -0.2; Autophagy mod: active; NCF1 inh: -4.4; TNAP inh hiacc: 2.4; TNAP inh noacc: -3.6

Results for C=CCN1C=CC(=CC=C(C#N)C#N)C=C1 ?
NCF1 inh: -1.6

How did CC(=O)Nc1nc(-c2ccc(Br)s2)cs1 do in these assays?
TNAP act hi DEA: 0.9; Ins promoter up: 5.02*; Autophagy mod: inactive; NCF1 inh: -17.5; TNAP inh hiacc: 6.3; TNAP inh noacc: -6.6

How did COc1ccc(N(C(=O)CNC(=O)c2cccs2)C(C(=O)NCC2CCCO2)c2ccc(OC)c(OC)c2)cc1 (stereo unspecified) do in these assays?
TNAP act hi DEA: 1.1; Ins promoter up: -0.15; Autophagy mod: inactive; NCF1 inh: 7.4; TNAP inh hiacc: -6.8; TNAP inh noacc: -11.0

What do the screens show for `O=C(Nc1ccc(S(=O)(=O)NC2=NCCCCC2)cc1)c1ccccc1Cl`?
Ins promoter up: 0.09; NCF1 inh: -4.8
